Results: ChEMBL document CHEMBL1949667, “Development of small-molecule probes that selectively kill cells induced to express mutant RAS” (Bioorg Med Chem Lett, 2012)
≈ marks a conversion by molar mass, not a printed value. Calls of active or inactive are those of the source. The calls are words filed in the database; no cut-off is given here.

Legend:
[1] = Cytotoxicity against human BJeH-LT cells after 48 hrs by alamar blue assay; type: cell-based
Procedure, shortened: (§1)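 Cells grown in DMEM/M199 with heat-inactivated FBS at 37°C, 5% CO2, ≤20 passages. Compounds in DMSO diluted into medium, then 2-fold serial dilutions in medium; 1000 cells/well treated for 48 h. Viability read by adding Alamar Blue (50% in growth medium), incubating 16 h, then fluorescence at 544 excitation/590 emission; concentration-response curves generated.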

[2] = Cytotoxicity against human BJeLR cells expressing HRAS G12V mutant after 48 hrs by alamar blue assay; type: functional, cell-based
Procedure, shortened: (§2)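 BJ fibroblast lines: BJeLR (hTERT, SV40 large and small T, HRASV12) and DRD (hTERT, SV40 small T, dominant-negative p53, cyclin D1, mutant CDK4, HRASV12), grown in DMEM/M199/heat-inactivated FBS for ≤20 passages. Compounds were taken from DMSO into medium as 2-fold serial dilutions. 1000 cells/well were exposed for 48 h at 37°C, 5% CO2. Alamar Blue was added for 16 h, then fluorescence read at excitation 544, emission 590.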

[3] = Cytotoxicity against human BJeH cells after 48 hrs by alamar blue assay; type: cell-based
BJ = experiment: Cytotoxicity against human BJ cells expressing HRAS G12V mutant with alternative oncogenic constructs after 48 hrs by alamar blue assay; type: functional, cell-based; procedure, shortened: as §2
[4] = Aqueous solubility of the compound; type: physicochemical
[5] = Drug degradation in PBS assessed as racemisation after 48 hrs by HPLC/MS analysis; type: physicochemical; conditions: buffer
[6] = Drug degradation in PBS/DMSO assessed as GSH-adduct formation after 1 hr in the presence of GSH and triethylamine; type: physicochemical; conditions: buffer
[7] = Selectivity ratio of IC50 for human BJeH-LT cells to IC50 for human BJeLR cells; type: ADME, cell-based; conditions: BJeH-LT cells versus BJeLR cells, read-out: Ratio IC50
BJeH-LT = experiment: Cytotoxicity against human BJeH-LT cells up to 20 ug/ml after 48 hrs by alamar blue assay; type: functional, cell-based; procedure, shortened: as §1
BJeLR = experiment: Cytotoxicity against human BJeLR cells up to 20 ug/ml after 48 hrs by alamar blue assay; type: functional, cell-based; procedure, shortened: as §1
[8] = (§3) Selectivity ratio of IC50 for human BJeH cells to IC50 for human BJeLR cells; type: ADME, cell-based; conditions: BJeH cells versus BJeLR cells, read-out: Ratio IC50
[9] = as §3; type: ADME, cell-based; conditions: BJeH cells versus BJeLR cells, read-out: Ratio IC50; remark: listed apart in the source
MEF = experiment: Cytotoxicity against MEF expressing K-rasG12D after 48 hrs by CellTiter-Glo assay; type: functional, cell-based; conditions: Mus musculus

| Compound | IC50 [1] [µM] | IC50 [2] [µM] | selectivity ratio [7] | inhibition (BJeH-LT) | inhibition (BJeLR) | also measured |
| --- | --- | --- | --- | --- | --- | --- |
| COc1ccc(N(C(=O)CCl)C(C(=O)NCCc2ccccc2)c2cccs2)cc1Cl (racemic) | 0.578 | 0.025 | – | – | – | IC50 [3]: 2.4 µM; IC50 (BJ): 0.034 µM; solubility ([4]; aqueous, read-out: solubility): 16 µM (≈ 7.64 µg/mL); Drug degradation [5]: Not Active; Drug degradation [6]: Active |
| Cc1onc(C(=O)N2CCN(C(c3ccc(F)cc3)c3ccc(F)cc3)CC2)c1[N+](=O)[O-] | 0.757 | 0.183 | 4.1 | – | – | – |
| Cc1onc(C(=O)N2CCN(C(c3ccccc3)c3ccccc3)CC2)c1[N+](=O)[O-] | 4.97 | 1.03 | 4.8 | – | – | – |
| Cc1onc(C(=O)N2CCN(Cc3ccccc3)CC2)c1[N+](=O)[O-] | – | – | – | inactive | inactive | – |
| O=C(NCCc1ccccc1)C(c1cccs1)N(C(=O)CCl)c1cccc(Cl)c1 (racemic) | 0.331 | 0.156 | 2.1 | – | – | – |
| Cc1onc(C(=O)N2CCN(C(c3ccc(Cl)cc3)c3ccc(Cl)cc3)CC2)c1[N+](=O)[O-] | 0.272 | 0.071 | 3.9 | – | – | selectivity ratio [8]: 4; selectivity ratio [9]: 4; IC50 [3]: 0.628 µM; IC50 (BJ): 0.107 µM |
| Cn1cc([N+](=O)[O-])c(C(=O)N2CCN(C(c3ccccc3)c3ccccc3)CC2)n1 | – | – | – | inactive | inactive | – |
| COc1ccc(N(C(=O)CCl)C(C(=O)NCCc2ccccc2)C2CCCCC2)cc1Cl (racemic) | 1.18 | 0.505 | 2.3 | – | – | – |
| COc1ccc(C(c2ccc(OC)cc2)N2CCN(C(=O)c3noc(C)c3[N+](=O)[O-])CC2)cc1 | 5.32 | 1.57 | 3.4 | – | – | – |
| Cc1onc(C(=O)N2CCOCC2)c1[N+](=O)[O-] | – | – | – | inactive | inactive | – |
| COc1ccc(N(C(=O)CCl)C(C(=O)NCc2ccccc2)c2cccs2)cc1Cl (racemic) | 0.179 | 0.075 | 2.4 | – | – | – |
| COc1ccc(N(C(=O)CCl)C(C(=O)NCCc2ccccc2)C(C)C)cc1Cl (racemic) | 1.3 | 0.895 | 1.5 | – | – | – |
| Cc1onc(C(=O)N2CCN(C(c3ccccc3)c3ccc(Cl)cc3)CC2)c1[N+](=O)[O-] (racemic) | 0.51 | 0.129 | 4 | – | – | – |
| Cn1ncc([N+](=O)[O-])c1C(=O)N1CCN(C(c2ccccc2)c2ccccc2)CC1 | – | – | – | inactive | inactive | – |
| COc1ccc(N(C(=O)CCl)C(C(=O)NCCc2ccccc2)c2ccc(Cl)s2)cc1Cl (racemic) | 0.133 | 0.061 | 2.2 | – | – | – |
| COc1ccc(N(C(=O)CCl)C(C)(C)C(=O)NCCc2ccccc2)cc1Cl | 0.127 | 0.058 | 2.2 | – | – | – |
| COc1ccc(N(C(=O)CCl)C(C(=O)NCCc2ccccc2)c2cccs2)cc1 (racemic) | 1.7 | 0.22 | 7.8 | – | – | – |
| COC(=O)c1ccc(C2c3[nH]c4ccccc4c3C[C@@H](C(=O)OC)N2C(=O)CCl)cc1 (stereo partly specified) | – | 0.1 | 8 | – | – | – |

| Compound | IC50 [1] [µM] | IC50 [2] [µM] | selectivity ratio [7] | inhibition (BJeH-LT) | inhibition (BJeLR) | also measured |
| --- | --- | --- | --- | --- | --- | --- |
| Cc1onc(C(=O)N2CCN(C(c3ccccn3)c3ccccn3)CC2)c1[N+](=O)[O-] | – | – | – | inactive | inactive | solubility ([4]; buffer): > 500 µM |
| CCC(=O)N1CCN(C(=O)c2noc(C)c2[N+](=O)[O-])CC1 | – | – | – | inactive | inactive | – |
| COc1ccc(N(C(=O)CCl)C(C(=O)NCCc2ccccc2)c2nc(C)cs2)cc1Cl (racemic) | 19.8 | 8.26 | 2.4 | – | – | – |
| COc1cccc(N(C(=O)CCl)C(C(=O)NCCc2ccccc2)c2cccs2)c1 (racemic) | 2.4 | 0.17 | 14 | – | – | – |
| COc1ccccc1N1CCN(C(=O)c2noc(C)c2[N+](=O)[O-])CC1 | – | – | – | inactive | inactive | – |
| O=C(c1ccc([N+](=O)[O-])o1)N1CCN(C(c2ccccc2)c2ccccc2)CC1 | 18.9 | – | – | – | inactive | – |
| COc1ccc(N(C(=O)CCl)C(C(=O)NCn2nnc3ccccc32)c2cccs2)cc1Cl (racemic) | 0.242 | 0.102 | – | – | – | – |
| COc1ccc(N(CC(=O)NCCc2ccccc2)C(=O)CCl)cc1Cl | 0.531 | 0.231 | 2.3 | – | – | – |
| C[C@H](CN1CCCC1)C(=O)c1ccc(C(F)(F)F)cc1 [LANPERISONE] | – | – | – | – | – | IC50 (MEF): 4 µM |
| Cc1onc(C(=O)NCCNC(c2ccccc2)c2ccccc2)c1[N+](=O)[O-] | – | 21.6 | – | inactive | – | – |
| O=C(c1n[nH]cc1[N+](=O)[O-])N1CCN(C(c2ccccc2)c2ccccc2)CC1 | – | – | – | inactive | inactive | – |
| Cc1onc(C(=O)N2CCCN(C(c3ccccc3)c3ccccc3)CC2)c1[N+](=O)[O-] | 2.79 | 0.773 | 3.6 | – | – | – |
| Cc1onc(C(=O)NCc2ccc(F)cc2)c1[N+](=O)[O-] | – | – | – | inactive | inactive | – |
| COc1ccc(N(C(=O)CCl)C(C(=O)NC2CCCCC2)c2cccs2)cc1Cl (racemic) | 0.27 | 0.113 | 2.4 | – | – | – |
| Cc1ccc(C(=O)N2CCN(C(c3ccccc3)c3ccccc3)CC2)c([N+](=O)[O-])c1 | – | – | – | inactive | inactive | – |
| O=C(c1cc([N+](=O)[O-])ccn1)N1CCN(C(c2ccccc2)c2ccccc2)CC1 | 49.7 | 37.3 | 1.33 | – | – | – |
| Cc1onc(C(=O)N2CCN(C(c3ccncc3)c3ccncc3)CC2)c1[N+](=O)[O-] | – | – | – | inactive | inactive | solubility ([4]; buffer): > 500 µM |
| COc1ccc(N(C(=O)CCl)C(C(=O)NCS(=O)(=O)c2ccc(C)cc2)c2cccs2)cc1Cl (racemic) | 0.208 | 0.089 | – | – | – | solubility ([4]; aqueous, read-out: solubility): < 1 µM |
